The record followed here is ChEMBL document CHEMBL1149191, “Novel pyridazino[4,3-b]indoles with dual inhibitory activity against Mycobacterium tuberculosis and monoamine oxidase” (J Med Chem, 2004).

Common to all, as to type: functional
Assay [1] has as its system Mycobacterium tuberculosis. Put plainly: In vitro inhibition of Mycobacterium tuberculosis H37Rv, determined at 20 ug/mL. Summed up: (§1)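 M. tuberculosis H37Rv (Pasteur) grown twice for 1 week each in Dubos broth at 37 °C, washed, then filtered to remove clumps. 25 × 10⁴ CFU per well in RPMI 1640 with 5 mM HEPES, 2 mM L-glutamine and 2% FBS. Compound added from DMSO stock; 5,6-[³H]-uracil added at 24 h, then 18 h at 37 °C.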

Assay [2] relates to Mycobacterium tuberculosis. Put plainly: In vitro inhibition of Mycobacterium tuberculosis H37Rv, determined at 2 ug/mL. Summed up: as §1
Assay [3] has as its system Mycobacterium tuberculosis. Put plainly: In vitro inhibition of Mycobacterium tuberculosis H37Rv, determined at 0.2 ug/mL. Summed up:
as §1

Structures are written as SMILES.

The term inhibition denotes the percentage by which the read-out fell short of the control. For `Oc1[nH]nc2c3ccccc3nc-2c1-c1ccccc1`, the inhibition at 20 µg/mL in assay [1] was found to be 0%.
In turn, `Cc1ccc(-c2c(N)nnc3c4ccccc4n(C)c23)cc1` registered an inhibition at 2 µg/mL in assay [2] of 0%. In assay [3], this molecule displayed an inhibition at 0.2 µg/mL of 0%. Also, the inhibition at 20 µg/mL in assay [1] stood at 62.3%.
`Cn1c2ccccc2c2nnc(O)c(-c3ccccc3)c21` registered an inhibition at 20 µg/mL in assay [1] of 0%.
`Nc1nnc2c3ccccc3n(Cc3ccccc3)c2c1-c1ccccc1`: in assay [2], testing at 2 µg/mL gave an inhibition of 0%. In assay [3], this molecule displayed an inhibition at 0.2 µg/mL of 0%. The molecule further returned an inhibition at 20 µg/mL in assay [1] of 20.7%.
As to `CC(C)c1ccc(-c2c(N3C(=O)c4ccccc4C3=O)nnc3c4ccccc4n(C)c23)cc1`, in assay [1], at 20 µg/mL the inhibition was 0%.
In turn, `Cc1ccc2c(c1)c1nnc(N)c(-c3ccc(C(C)C)cc3)c1n2C` gave an inhibition at 2 µg/mL in assay [2] of 0%. For the same molecule, at 0.2 µg/mL the inhibition in assay [3] was 0%. Testing at 20 µg/mL in assay [1] gave an inhibition of 40.5%.
`CCCn1c2ccccc2c2nnc(N)c(-c3ccc(C(C)C)cc3)c21`: in assay [2], at 2 µg/mL the inhibition was 0%. In assay [3], this molecule registered an inhibition at 0.2 µg/mL of 0%. Moreover, at 20 µg/mL the inhibition in assay [1] was 20%.
For `CC(=O)N(C(C)=O)c1nnc2c3ccccc3n(C)c2c1-c1ccccc1`, the inhibition at 20 µg/mL in assay [1] was found to be 0%.
`CC(C)c1ccc(-c2c(O)nnc3c4ccccc4n(C)c23)cc1`: in assay [1], the inhibition at 20 µg/mL is 0%.
In turn, `Cn1c2ccc(Br)cc2c2nnc(N)c(-c3ccccc3)c21` returned an inhibition at 2 µg/mL in assay [2] of 0%. This molecule also had an inhibition at 0.2 µg/mL in assay [3] of 0%. In assay [1], the inhibition at 20 µg/mL worked out at 54.2%.
On to `Cn1c2ccccc2c2nnc(NC=O)c(-c3ccccc3)c21`, for which the inhibition at 20 µg/mL in assay [1] was determined as 0%.
As to `Nc1[nH]nc2c3ccccc3nc-2c1-c1cccc(Br)c1`, the inhibition at 2 µg/mL in assay [2] was 0%. For the same molecule, the inhibition at 0.2 µg/mL in assay [3] worked out at 0%. Further, the inhibition at 20 µg/mL in assay [1] was found to be 32%.
